The values below come from article PMC7938327 (Journal of medicinal chemistry, 2017).

Series [1] addresses T1, human recombinant ATX (Homo sapiens, UniProt Q13822). The series is described as follows: ATX nucleotide pyrophosphatase activity, pNP-TMP hydrolysis. The series is classed as biochemical. The settings on record: 1 mM pNP-TMP, 4 nM ATX, compound 0 to 1 μM. The method, boiled down: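 Human recombinant FLAG-tagged ATX was expressed in Sf9 insect cells and purified on anti-FLAG resin. Absorbance at 405 nm was read every 2 min for 1 h.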

In series [2] the target is T1, human recombinant ATX. Put plainly: ATX lysophospholipase D activity, FS-3 hydrolysis. The series is classed as biochemical. The settings on record: for ATX inhibitory activity (in words): FS-3 substrate; for mechanism: FS-3 0 to 10 μM, inhibitor 0, 0.5 × IC50 or 2 × IC50, best global fit.
Series [3] can be described thus: In vitro stability in 4T1 cell culture by LC-MS. The class given is in vitro ADME, mouse. The conditions noted are these: 40 h of exposure to 4T1 cells.
The subject of series [4] is A2058 human melanoma cells. Put plainly: ATX-mediated in vitro invasion assay. The class given is cell-based. The settings on record: exogenous LPC and recombinant ATX.
Series [5] concerns the target LPA1 (Homo sapiens, UniProt Q92633). The series is described as follows: LPA-mediated Ca2+ mobilization, LPA1 RH7777 cells. The series is classed as cell-based. The settings on record: LPA1-elicited Ca2+ responses. The method, boiled down:
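Rat hepatoma RH7777 cells stably expressing LPA1 were seeded at 5 × 10^4 per well on poly-L-lysine, left overnight, then serum-deprived 4 h in HEPES-Krebs buffer pH 7.4. Cells were loaded 30 min with 4.5 μg/mL Fura-2AM plus 0.45% Pluronic F-127. […] The 340/510 and 380/510 nm ratio was read every 3.42 s for 70 s, normalized to LPA Emax, and fitted by variable-slope regression for IC50.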
(In general: A change in cytosolic calcium serves as a functional read-out for many receptors and channels.)

The test system of series [6] is 4T1-TaxR cancer stem-like cells (mammospheres). Put plainly: 4T1-TaxR mammosphere viability with paclitaxel. The class given is cell-based, mouse.

Entries after “also recorded” stand apart in the source; their conditions may differ.

Sequence of LPA1 (Q92633 whole entry, species assumed): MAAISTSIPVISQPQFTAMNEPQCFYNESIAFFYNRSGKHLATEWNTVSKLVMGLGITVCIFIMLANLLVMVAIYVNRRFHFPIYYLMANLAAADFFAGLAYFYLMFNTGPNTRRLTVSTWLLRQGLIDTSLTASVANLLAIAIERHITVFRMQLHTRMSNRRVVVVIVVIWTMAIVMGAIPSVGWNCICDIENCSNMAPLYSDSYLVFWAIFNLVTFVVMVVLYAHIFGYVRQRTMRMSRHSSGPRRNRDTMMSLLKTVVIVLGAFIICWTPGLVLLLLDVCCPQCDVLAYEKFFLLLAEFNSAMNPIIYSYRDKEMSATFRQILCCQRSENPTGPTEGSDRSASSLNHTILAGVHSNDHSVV

Take “4-(2,4-Dichloro-5-(morpholinosulfonyl)benzamido)-2,6-difluoro-benzoic Acid [Compound 4]”: the pNP-TMP inhibition entry in series [1] is listed as “none”. In addition, the “ATX inhibitory activity (in words)” value in series [2] is “inactive”. For the compound `O=C(Nc1cccc(F)c1)c1cc(S(=O)(=O)N2CCOCC2)c(Cl)cc1Cl` [Compound 3, 2,4-Dichloro-N-(3-fluorophenyl)-5-(morpholinosulfonyl)-benzamide], in series [1], the pNP-TMP inhibition entry is recorded as “none”. For the same compound, in series [3], the “in vitro stability (in words)” value is “significant stability”. Moreover, in series [2], the mechanism result was “competitive”. Regarding `O=C(Nc1ccc(F)c(F)c1)c1cc(S(=O)(=O)N2CCOCC2)c(Cl)cc1Cl` [Compound 3a, 2,4-Dichloro-N-(3,4-difluorophenyl)-5-(morpholinosulfonyl)-benzamide], the pNP-TMP inhibition entry in series [1] is “none”. Further, in series [4] (10 μM, compared with 30), the “inhibition of A2058 cell invasion, screen at 10 μM” value is on record as “as effective as 30”. Further, the “inhibition of A2058 cell invasion (in words)” value in series [4] (dose–response) is given as “inhibit ATX-dependent invasion; also recorded: dose dependently decreased A2058 cell invasion”. The “fold IC50 improvement relative to parent compound 3” value in series [2] (ATX, FS-3) amounted to 4 fold. Moreover, in series [2], the mechanism entry is given as “competitive”.

Consider `O=C(Nc1c(F)c(F)c(F)c(F)c1F)c1cc(S(=O)(=O)N2CCOCC2)c(Cl)cc1Cl` [Compound 3c, 2,4-Dichloro-5-(morpholinosulfonyl)-N-(perfluorophenyl)-benzamide], for which the pNP-TMP inhibition result in series [1] is “none”. In series [2], the “ATX inhibitory activity (in words)” value is “poorly active”. The corresponding values for `O=C(Nc1cc(Cl)c(Cl)c(Cl)c1)c1cc(S(=O)(=O)N2CCOCC2)c(Cl)cc1Cl` [Compound 3d, 2,4-Dichloro-5-(morpholinosulfonyl)-N-(3,4,5-trichlorophenyl)-benzamide] are “none” and “poorly active”. On the same counts, the results for `COc1cc(NC(=O)c2cc(S(=O)(=O)N3CCOCC3)c(Cl)cc2Cl)cc(OC)c1OC` [Compound 3e, 2,4-Dichloro-5-(morpholinosulfonyl)-N-(3,4,5-trimethoxyphenyl)-benzamide] are “none” and “poorly active”.

On to `O=C(Nc1cc(Cl)c(F)c(Cl)c1)c1cc(S(=O)(=O)N2CCOCC2)c(Cl)cc1Cl` [Compound 3g, 2,4-Dichloro-N-(3,5-dichloro-4-fluorophenyl)-5-(morpholinosulfonyl)benzamide], for which the pNP-TMP inhibition result in series [1] is “none”. Besides, the “antagonist activity at LPA1 (in words)” value in series [5] is “exhibited antagonist activity; also recorded: effective in antagonizing LPA1-elicited Ca^2+ responses”. Also, the “fold higher potency of 3g over 3f” value in series [2] (ATX, FS-3) amounted to 2 fold. In series [2], the mechanism result was “competitive”. Regarding `N#Cc1c(F)cc(NC(=O)c2cc(S(=O)(=O)N3CCOCC3)c(Cl)cc2Cl)cc1F` [Compound 3h, 2,4-Dichloro-N-(4-cyano-3,5-difluorophenyl)-5-(morpholinosulfonyl)benzamide], in series [1], the pNP-TMP inhibition result is “none”. On the same count and under the same terms, to `COC(=O)c1c(F)cc(NC(=O)c2cc(S(=O)(=O)N3CCOCC3)c(Cl)cc2Cl)cc1F` [Compound 3i, Methyl 4-(2,4-Dichloro-5-(morpholinosulfonyl)benzamido)-2,6-difluorobenzoate] belongs “none”. Same read-out and setting: the result for `O=C(Nc1cc(F)c(F)c(F)c1Br)c1cc(S(=O)(=O)N2CCOCC2)c(Cl)cc1Cl` [Compound 5, N-(2-Bromo-3,4,5-trifluorophenyl)-2,4-dichloro-5-(morpholinosulfonyl)benzamide] reads “none”. `O=S(=O)(c1cc(-c2nc3cccc(F)c3o2)c(Cl)cc1Cl)N1CCOCC1` [Compound 7, 2-(2,4-Dichloro-5-(morpholinosulfonyl)phenyl)-7-fluorobenzo[d]-oxazole]: the pNP-TMP inhibition entry in series [1] was “none”. The “ATX inhibitory activity (in words)” value in series [2] is given as “failed to inhibit ATX”. For the compound `O=S(=O)(c1cc(-c2nc3cc(F)c(F)cc3[nH]2)c(Cl)cc1Cl)N1CCOCC1` [Compound 8, 4-((2,4-Dichloro-5-(5,6-difluoro-1H-benzo[d]imidazol-2-yl)-phenyl)sulfonyl)-morpholine], the pNP-TMP inhibition entry in series [1] was “none”. The “ATX inhibitory activity (in words)” value in series [2] is listed as “failed to inhibit ATX”. On the same counts, the results for `CN(C(=O)c1cc(S(=O)(=O)N2CCOCC2)c(Cl)cc1Cl)c1cccc(F)c1` [Compound 9, 2,4-Dichloro-N-(3-fluorophenyl)-N-methyl-5-(morpholinosulfonyl)benzamide] are “none” and “only very weak potency”.

On to `O=S(=O)(c1cc(CNc2ccc(F)c(F)c2)c(Cl)cc1Cl)N1CCOCC1` [Compound 10, N-(2,4-Dichloro-5-(morpholinosulfonyl)benzyl)-3,4-difluoroani-line], for which the pNP-TMP inhibition result in series [1] is listed as “none”. Further, in series [2], the “ATX inhibitory activity (in words)” value is “inactive”.

On to `O=S(=O)(c1cc(CNc2cc(F)c(F)c(F)c2)c(Cl)cc1Cl)N1CCOCC1` [Compound 11, N-(2,4-Dichloro-5-(morpholinosulfonyl)benzyl)-3,4,5-trifluoroani-line], for which, in series [1], the pNP-TMP inhibition entry is given as “none”. As for `O=S(=O)(c1cc(C(=S)Nc2cccc(F)c2)c(Cl)cc1Cl)N1CCOCC1` [Compound 12, 2,4-Dichloro-N-(3-fluorophenyl)-5-(morpholinosulfonyl)-benzothioamide], the pNP-TMP inhibition entry in series [1] is on record as “none”. Besides, in series [2], the “ATX inhibitory activity (in words)” value is on record as “retained similar inhibitory activity as the amide analogues”. On the same counts, the results for `O=S(=O)(c1cc(C(=S)Nc2ccc(F)c(F)c2)c(Cl)cc1Cl)N1CCOCC1` [Compound 13, 2,4-Dichloro-N-(3,4-difluorophenyl)-5-(morpholinosulfonyl)-benzothioamide] are “none” and “retained similar inhibitory activity as the amide analogues”. In the case of `O=S(=O)(c1cc(C(=S)Nc2cc(Cl)c(F)c(Cl)c2)c(Cl)cc1Cl)N1CCOCC1` [Compound 15, 2,4-Dichloro-N-(3,5-dichloro-4-fluorophenyl)-5-(morpholinosulfonyl)-benzothioamide], in series [1], the pNP-TMP inhibition result is recorded as “none”. For the same compound, in series [2], the “ATX inhibitory activity (in words)” value is on record as “retained similar inhibitory activity as the amide analogues”. For the compound `O=S(=O)(Nc1cc(S(=O)(=O)N2CCOCC2)c(Cl)cc1Cl)c1cccc(F)c1` [Compound 19], the pNP-TMP inhibition result in series [1] is on record as “none”. For the same compound, in series [2], the “ATX inhibitory activity (in words)” value is recorded as “lost their ATX inhibitory activity”. On the same counts, the results for `O=S(=O)(c1cc(N(S(=O)(=O)c2cccc(F)c2)S(=O)(=O)c2cccc(F)c2)c(Cl)cc1Cl)N1CCOCC1` [Compound 20] are “none” and “lost their ATX inhibitory activity”.

For the compound `O=S(=O)(Nc1cccc(F)c1)c1cc(S(=O)(=O)N2CCOCC2)c(Cl)cc1Cl` [Compound 22, 2,4-Dichloro-N-(3-fluorophenyl)-5-(morpholinosulfonyl)-benzenesulfonamide], the pNP-TMP inhibition result in series [1] is reported as “none”. For the same compound, the “ATX inhibitory activity (in words)” value in series [2] was “lost their ATX inhibitory activity”. As for `O=S(=O)(Nc1cc(F)c(F)c(F)c1)c1cc(S(=O)(=O)N2CCOCC2)c(Cl)cc1Cl` [Compound 23, 2,4-Dichloro-5-(morpholinosulfonyl)-N-(3,4,5-trifluorophenyl)-benzenesulfonamide], the pNP-TMP inhibition entry in series [1] was “none”. In addition, the “ATX inhibitory activity (in words)” value in series [2] was “lost their ATX inhibitory activity”.

For `O=C(Nc1cc(F)c(F)c(F)c1)c1cc(NN2CCOCC2)c(Cl)cc1Cl` [Compound 25, 2,4-Dichloro-5-(morpholinoamino)-N-(3,4,5-trifluorophenyl)-benzamide], the pNP-TMP inhibition entry in series [1] is “none”. Further, the “ATX inhibitory activity (in words)” value in series [2] was “completely lost ATX inhibitory activity”.

`CS(=O)(=O)N(C(=O)c1cc(NN2CCOCC2)c(Cl)cc1Cl)c1cc(F)c(F)c(F)c1` [Compound 26a, 2,4-Dichloro-N-(methylsulfonyl)-5-(morpholinoamino)-N-(3,4,5-trifluorophenyl)-benzamide]: in series [1], the pNP-TMP inhibition result is given as “none”.

With `CN1CCN(S(=O)(=O)c2cc(C(=O)Nc3cc(F)c(F)c(F)c3)c(Cl)cc2Cl)CC1` [Compound 28a, 2,4-Dichloro-5-((4-methylpiperazin-1-yl)sulfonyl)-N-(3,4,5-trifluorophenyl)-benzamide], the pNP-TMP inhibition result in series [1] was “none”. Same read-out and setting: the result for `CN1CCN(S(=O)(=O)c2cc(C(=O)Nc3cc(Cl)c(F)c(Cl)c3)c(Cl)cc2Cl)CC1` [Compound 28b, 2,4-Dichloro-N-(3,5-dichloro-4-fluorophenyl)-5-((4-methylpiperazin-1-yl)sulfonyl)benzamide] reads “none”; that for `CN1CCN(S(=O)(=O)c2cc(C(=S)Nc3cc(Cl)c(F)c(Cl)c3)c(Cl)cc2Cl)CC1` [Compound 29, 2,4-Dichloro-N-(3,5-dichloro-4-fluorophenyl)-5-((4-methylpipera-zin-1-yl)sulfonyl)-benzothioamide], “none”.

Take `CCCCCCCCCCCCCCCc1ccc(CP(=O)(O)O)cc1` [compound 30, (4-pentadecylbenzyl)phosphonic acid, reference compound]: the “resensitization of cancer stem-like cells to PT (in words)” value in series [6] (4T1-TaxR cells) is on record as “effectively resensitized”. In addition, the “further reduction of cell viability compared to PT alone” value in series [6] (4T1-TaxR mammospheres, PT 100 nM, compound 5 μM, 3 days) was 25–30%.
